Results: ChEMBL document CHEMBL1123534, “Synthesis and renal vasodilator activity of 2-chlorodopamine and N-substituted derivatives” (1986)

Tests used:
Canis familiaris [1] = test: Effect of compound on the renal blood flow (RBF) in alpha-blocked anesthetized dogs at a dose of 100 nmol after propranolol; assay type: functional, Canis lupus familiaris, Kidney
Outline: (§1)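 Phenoxybenzamine α-blocked anesthetized dogs, N=4-5/group (dopamine N=18). Doses given as renal-artery boluses; Δ renal blood flow in mL/min, mean ± SEM. SCH 23390 infused at 0.5 µg/kg/min iv, with doses repeated 5 min after infusion onset. After ≥1.5 h recovery, propranolol was given at 0.5 mg/kg ia over 15 min. The combined condition repeated SCH 23390 infusion with propranolol present.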

Canis familiaris [2] = test: Compound was tested for the renal vasodilatory activity in anesthetized dog.; assay type: functional, Canis lupus familiaris; design: unit not given here
Outline: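 Dogs anesthetized and α-blocked with phenoxybenzamine, with saline infused iv during blockade. Four ascending bolus doses (3-10000 nmol) given into the renal artery in 0.2 mL isotonic saline, one test compound per dog. Maximal rise in renal blood flow was taken as % of each dog's response to 100 nmol dopamine. ED30 is the dose raising flow by 30%.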

Canis familiaris [3] = test: Effect of compound on the renal blood flow (RBF) in alpha-blocked anesthetized dogs at a dose of 100 nmol after SCH 23390.; assay type: functional, Canis lupus familiaris, Kidney; outline: as §1
Canis familiaris [4] = test: Effect of compound on the renal blood flow (RBF) in alpha-blocked anesthetized dogs at a dose of 1000 nmol after SCH 23390+propranolol; assay type: functional, Canis lupus familiaris, Kidney; outline: as §1
Canis familiaris [5] = test: Effect of compound on the renal blood flow (RBF) in alpha-blocked anesthetized dogs at a dose of 300 nmol after SCH 23390+propranolol; assay type: functional, Canis lupus familiaris, Kidney; outline: as §1
Canis familiaris [6] = test: Effect of compound on the renal blood flow (RBF) in alpha-blocked anesthetized dogs at a dose of 1000 nmol after SCH 23390.; assay type: functional, Canis lupus familiaris, Kidney; outline: as §1
Canis familiaris [7] = test: Effect of compound on the renal blood flow (RBF) in alpha-blocked anesthetized dogs at a dose of 300 nmol after SCH 23390.; assay type: functional, Canis lupus familiaris, Kidney; outline: as §1
Canis familiaris [8] = test: Effect of compound on the renal blood flow (RBF) in alpha-blocked anesthetized dogs at a dose of 300 nmol after propranolol; assay type: functional, Canis lupus familiaris, Kidney; outline: as §1
Canis familiaris [9] = test: Effect of compound on the renal blood flow (RBF) in alpha-blocked anesthetized dogs at a dose of 1000 nmol after propranolol; assay type: functional, Canis lupus familiaris, Kidney; outline: as §1
Canis familiaris [10] = test: Effect of compound on the renal blood flow (RBF) in alpha-blocked anesthetized dogs at a dose of 10000 nmol after propranolol; assay type: functional, Canis lupus familiaris, Kidney; outline: as §1
Canis familiaris [11] = test: Effect of compound on the renal blood flow (RBF) in alpha-blocked anesthetized dogs at a dose of 10000 nmol after SCH 23390.; assay type: functional, Canis lupus familiaris, Kidney; outline: as §1
Canis familiaris [12] = test: Effect of compound on the renal blood flow (RBF) in alpha-blocked anesthetized dogs at a dose of 3000 nmol after SCH 23390.; assay type: functional, Canis lupus familiaris, Kidney; outline: as §1
Canis familiaris [13] = test: Effect of compound on the renal blood flow (RBF) in alpha-blocked anesthetized dogs at a dose of 10000 nmol after SCH 23390+propranolol; assay type: functional, Canis lupus familiaris, Kidney; outline: as §1
Canis familiaris [14] = test: Effect of compound on the renal blood flow (RBF) in alpha-blocked anesthetized dogs at a dose of 3000 nmol after propranolol; assay type: functional, Canis lupus familiaris, Kidney; outline: as §1
Canis familiaris [15] = test: Effect of compound on the renal blood flow (RBF) in alpha-blocked anesthetized dogs at a dose of 3000 nmol after SCH 23390+propranolol; assay type: functional, Canis lupus familiaris, Kidney; outline: as §1
Canis familiaris [16] = test: Effect of compound on the renal blood flow (RBF) in alpha-blocked anesthetized dogs at a dose of 100 nmol after SCH 23390+propranolol; assay type: functional, Canis lupus familiaris, Kidney; outline: as §1

Row | Compound | RBF (Canis familiaris [1]) | ED30 (Canis familiaris [2]) | RBF (Canis familiaris [3]) | RBF (Canis familiaris [7]) | RBF (Canis familiaris [8]) | other results
1 | Cl.NCCc1ccc(O)c(O)c1Cl | 43 mL/min | 13.5 | 4 mL/min |  |  | 
2 | CCNCCc1ccc(O)c(O)c1Cl.Cl |  | 67.4 |  | 22 mL/min | 25 mL/min | RBF (Canis familiaris [4]): 2 mL/min; RBF (Canis familiaris [5]): 2 mL/min; RBF (Canis familiaris [6]): 32 mL/min; RBF (Canis familiaris [9]): 40 mL/min
3 | CCCNCCc1ccc(O)c(O)c1Cl.Cl |  | 2166 |  |  |  | RBF (Canis familiaris [10]): 17 mL/min; RBF (Canis familiaris [11]): 17 mL/min; RBF (Canis familiaris [12]): 11 mL/min; RBF (Canis familiaris [13]): 5 mL/min; RBF (Canis familiaris [14]): 11 mL/min; RBF (Canis familiaris [15]): 2 mL/min
4 | CNCCc1ccc(O)c(O)c1Cl.Cl | 34 mL/min | 11.5 | 8 mL/min | 15 mL/min | 49 mL/min | 
5 | NCCc1ccc(O)c(O)c1 [DOPAMINE] | 69 mL/min |  | 15 mL/min |  |  | RBF (Canis familiaris [16]): 14 mL/min
